Laboratory results reported in ChEMBL document CHEMBL3745678, “Novel β-Carboline/Hydroxamic Acid Hybrids Targeting Both Histone Deacetylase and DNA Display High Anticancer Activity via Regulation of the p53 Signaling Pathway” (J Med Chem, 2015).
The source made the active and inactive calls. The calls are words filed in the database; no cut-off is given here.

Legend:
[1] = target: T1, Histone deacetylase 8 (Homo sapiens, UniProt Q9BY41); assay: Inhibition of recombinant human HDAC8 using Boc-Lys (Ac)-AMC as substrate after 60 mins by fluorometric analysis
T1 sequence (Q9BY41 whole entry): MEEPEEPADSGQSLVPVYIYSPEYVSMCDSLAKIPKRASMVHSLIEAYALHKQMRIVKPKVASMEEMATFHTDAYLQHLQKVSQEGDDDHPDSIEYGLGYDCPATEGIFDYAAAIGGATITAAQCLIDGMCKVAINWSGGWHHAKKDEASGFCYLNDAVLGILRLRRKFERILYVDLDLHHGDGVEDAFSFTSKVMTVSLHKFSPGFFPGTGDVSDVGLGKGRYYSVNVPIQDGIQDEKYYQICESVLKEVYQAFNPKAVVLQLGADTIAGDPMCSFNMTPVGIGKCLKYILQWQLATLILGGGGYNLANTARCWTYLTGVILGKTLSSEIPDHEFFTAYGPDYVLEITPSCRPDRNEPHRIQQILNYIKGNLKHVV

[2] = test system: Mus musculus; assay: Acute toxicity in ICR mouse assessed as death at 240 to 375 mg/kg, ip measured after 4 hrs; assay type: organism-based; conditions: in vivo
How it was run: (§1)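 Female ICR mice, single intraperitoneal injection at 585.9, 468.8, […], 300 or 240 mg/kg, or vehicle control, n = 10 per group. Deaths counted at 1 h, 4 h, daily on days 1-4 and over days 5-14. Eating, drinking, body weight and activity observed for 14 days, with survival (%) taken on day 14. LD50 calculated from mortality.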

[3] = test system: HCT-116; assay: Induction of apoptosis in human HCT116 cells after 48 hrs by annexin V-FITC/propidium iodide staining-based flow cytometric analysis; assay type: functional, cell-based
How it was run: (§2)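 HCT116 cells cultured overnight, then exposed in triplicate for 48 h to 0.1, 1.0 or 5.0 µM, SAHA 5.0 µM or vehicle. Stained with FITC-Annexin V/PI for 15 min at room temperature.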

[4] = Antiproliferative activity against human HCT116 cells assessed as cell viability after 48 hrs by MTT assay; assay type: functional, cell-based, HCT-116; conditions: Homo sapiens, HCT-116, 48 h
[5] = test system: HCT-116; assay: Induction of apoptosis in human HCT116 cells at 5 uM after 48 hrs by annexin V-FITC/propidium iodide staining-based flow cytometric analysis; assay type: functional
How it was run: as §2

[6] = target: Histone deacetylase; assay: Inhibition of HDAC in human HeLa cell nuclear extract using Boc-Lys (Ac)-AMC as substrate after 60 mins by fluorometric analysis; assay type: cell-based
[7] = test system: Mus musculus; assay: Acute toxicity in ICR mouse assessed as abnormality in eating at 240 mg/kg, ip measured for 14 days; assay type: organism-based; conditions: in vivo, 336 h
How it was run: as §1

[8] = test system: HDAC6 (Homo sapiens); assay: Selectivity index, ratio of IC50 for human recombinant HDAC8 to IC50 for human recombinant HDAC6
[9] = test system: Mus musculus; assay: Toxicity in BALB/c mouse xenografted with human HCT116 cells assessed as body weight change at 90 mg/kg, ip measured twice per week over 22 days; assay type: organism-based, HCT-116; conditions: in vivo, 528 h
[10] = target: T2, Histone deacetylase (Homo sapiens) (UniProt Q13547+O15379+Q9UBN7+Q92769+Q9UQL6+Q8WUI4+Q9BY41+Q96DB2+P56524+Q9UKV0+Q969S8); assay: Inhibition of HDAC in human HCT116 cells assessed as increase in acetyl-alpha-tubulin expression after 48 hrs by immunoblotting analysis; assay type: cell-based; conditions: HCT-116
How it was run: (§3)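 HCT116 cells treated 48 h with compound, SAHA or vehicle. Lysates probed by immunoblot for acetyl-histone H3 and acetyl-α-tubulin, with β-actin as loading control. Relative levels by densitometric scanning; means ± SD of three experiments.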

[11] = test system: Mus musculus; assay: Acute toxicity in ICR mouse assessed as death at 240 to 375 mg/kg, ip measured after 2 days; assay type: organism-based; conditions: in vivo, 48 h
How it was run: as §1

[12] = target: Histone deacetylase 1 (Homo sapiens, UniProt Q13547); assay: Potency index, ratio of IC50 for SAHA to IC50 for test compound for inhibition of human recombinant HDAC1 using Boc-Lys (Ac)-AMC as substrate after 60 mins by fluorometric analysis
How it was run: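 Recombinant human HDAC1 and HDAC8 incubated with compound dilutions plus Boc-Lys(Ac)-AMC at 37 °C for 60 min, then developer for 30 min. Fluorescence read at ex 355/em 460 nm; activity as % of control and IC50 calculated. Ratios formed from these IC50s; three independent experiments.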

[13] = target: Cellular tumor antigen p53 (Homo sapiens) (UniProt P04637); assay: Induction of p53 activation in human HCT116 cells assessed as upregulation of p21 expression at 0.1 to 5 uM after 12 hrs by western blot analysis; assay type: cell-based; conditions: HCT-116
How it was run: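 HCT116 cells exposed 12 h to compound or vehicle, then lysed on ice in PBS with 1% NP-40, 0.5% deoxycholate, 0.1% SDS and protease inhibitors. Up to 50 µg protein run on SDS-PAGE and immunoblotted for phospho-p53 (Ser15), p53 and p21. Bands quantified by densitometry against β-actin; mean ± SD of three experiments.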

[14] = test system: HCT-116; assay: Induction of PARP cleavage in human HCT116 cells at 1 to 5 uM after 48 hrs by western blot analysis; assay type: functional, cell-based
How it was run: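 HCT116 cells treated 48 h with or without compound. Western blots probed for Bax, Bcl-2, cleaved caspase-3 and PARP. Band intensities relative to β-actin by densitometry; means ± SD from three separate experiments.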

[15] = Antitumor activity against human HCT116 cells xenografted in BALB/c mouse assessed as tumor weight at 90 mg/kg, po measured twice per week over 22 days (reference value: 1.38 +/- 0.13 g); assay type: functional, HCT-116
[16] = Acute toxicity in ICR mouse assessed as survival rate at 468.8 mg/kg, ip measured on day 14; assay type: organism-based; conditions: in vivo
How it was run: as §1

[17] = Acute toxicity in ip dosed ICR mouse measured for 14 days; assay type: organism-based; conditions: in vivo
How it was run: as §1

[18] = Antitumor activity against human HCT116 cells xenografted in BALB/c mouse assessed as tumor growth inhibition at 90 mg/kg, po measured twice per week over 22 days; assay type: functional; conditions: HCT-116, po, 528 h, read-out: TGI
[19] = test system: LoVo; assay: Antiproliferative activity against human LoVo cells assessed as cell viability after 48 hrs by MTT assay; assay type: functional, cell-based
[20] = test system: Mus musculus; assay: Acute toxicity in ICR mouse assessed as death at 240 mg/kg, ip measured after 4 days; assay type: organism-based; conditions: in vivo, 96 h
How it was run: as §1

[21] = Acute toxicity in ICR mouse assessed as survival rate at 585.9 mg/kg, ip measured on day 14; assay type: organism-based; conditions: in vivo
How it was run: as §1

[22] = target: T2, Histone deacetylase (Homo sapiens); assay: Inhibition of HDAC in human HCT116 cells assessed as increase in acetyl-histone H3 expression after 48 hrs by immunoblotting analysis; assay type: cell-based; conditions: HCT-116
How it was run: as §3

[23] = Antiproliferative activity against human SW620 cells assessed as cell viability after 48 hrs by MTT assay; assay type: functional, cell-based; conditions: SW-620, 48 h
[24] = Acute toxicity in ICR mouse assessed as survival rate at 300 mg/kg, ip measured on day 14; assay type: organism-based; conditions: in vivo
How it was run: as §1

Sequence of Cellular tumor antigen p53 (Homo sapiens) (P04637 whole entry, looked up): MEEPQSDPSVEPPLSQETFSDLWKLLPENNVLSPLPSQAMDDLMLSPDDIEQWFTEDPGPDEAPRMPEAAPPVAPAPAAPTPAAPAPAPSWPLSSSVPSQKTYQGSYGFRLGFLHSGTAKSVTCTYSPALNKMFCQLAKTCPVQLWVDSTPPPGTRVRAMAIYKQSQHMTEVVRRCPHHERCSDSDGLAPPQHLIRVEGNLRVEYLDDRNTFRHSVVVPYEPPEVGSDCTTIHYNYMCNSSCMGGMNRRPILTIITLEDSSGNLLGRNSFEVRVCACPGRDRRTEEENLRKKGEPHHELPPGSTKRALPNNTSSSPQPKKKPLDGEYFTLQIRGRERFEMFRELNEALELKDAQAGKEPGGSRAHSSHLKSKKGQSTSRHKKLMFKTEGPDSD
Sequence of Histone deacetylase 1 (Q13547 whole entry): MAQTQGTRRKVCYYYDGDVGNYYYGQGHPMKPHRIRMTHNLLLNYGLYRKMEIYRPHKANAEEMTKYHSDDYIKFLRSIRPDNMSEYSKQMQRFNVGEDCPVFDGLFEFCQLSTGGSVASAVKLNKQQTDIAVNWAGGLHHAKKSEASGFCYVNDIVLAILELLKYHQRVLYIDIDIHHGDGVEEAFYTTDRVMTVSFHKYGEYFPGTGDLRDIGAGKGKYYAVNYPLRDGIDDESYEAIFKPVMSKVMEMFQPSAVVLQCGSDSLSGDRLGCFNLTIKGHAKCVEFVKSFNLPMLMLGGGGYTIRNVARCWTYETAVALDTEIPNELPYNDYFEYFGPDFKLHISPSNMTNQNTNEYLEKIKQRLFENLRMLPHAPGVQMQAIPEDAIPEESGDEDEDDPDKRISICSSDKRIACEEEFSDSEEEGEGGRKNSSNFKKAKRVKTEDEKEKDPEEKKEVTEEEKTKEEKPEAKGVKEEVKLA

Structure (SMILES): COc1ccc(-c2nc(NC(=O)NCCCC(=O)NO)cc3c2[nH]c2ccccc23)cc1
- IC50 [1]: 160 nM
- Activity [2]: Non-toxic
- Activity [3]: Dose-dependent effect
- GI50 [4]: 1170 nM
- IC50 [4]: 830 nM
- Activity [5]: 73.9%
- IC50 [6]: 270 nM
- Activity [7]: Non-toxic
- Ratio IC50 [8]: 5
- Activity [9]: Non-toxic
- inhibition [10]: Dose-dependent effect
- Activity [11]: Non-toxic
- Ratio IC50 [12]: 7
- Activity [13]: Active
- Activity [14]: Active
- Activity [15]: 0.53 g
- survival at 14 day [16]: 50%
- LD50 at 336 h [17]: 472 mg/kg
- inhibition in vivo at 90 mg/kg [18]: 61.6%
- IC50 [19]: 1630 nM
- Activity [20]: Non-toxic
- survival at 14 day [21]: 30%
- inhibition [22]: Dose-dependent effect
- IC50 [23]: 940 nM
- survival at 14 day [24]: 90%
